Compound activity: PubChem, several laboratories
Only some compounds are listed: those with a hit (about 1.7% of all), similar ones and a draw of the others.
HNF4A DNA FP: change in binding of human HNF4A to DNA, primary screen, biochemical, fluorescence polarization, FITC-DNA. Hepatocyte nuclear factor 4-alpha (Homo sapiens), P41235. 1 h. activity change, % at 10 µM. 360,000 tested, 0.3% active; in the data active means activity change above about 30%, passing the limit was not always enough
IDE act: human IDE activators in live cells, primary screen, fluorescence polarization, HEK cells, FAbeta-B substrate. FAbeta-B cleavage; 0% vehicle, 100% cell-free pure enzyme wells. 340,000 tested, 0.073% active. Insulin-degrading enzyme (Homo sapiens), P14735. activation, % at 5.96 µM;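 active means activation above the mean of all tested compounds plus 3 SD, set per screening campaign, cut at about 17% in these data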
CSN inh: inhibitors of CSN-mediated cullin deneddylation, primary screen, biochemical, fluorescence polarization, uHTS. 360,000 tested, 0.38% active. inhibition, % at 12.5 µM. Purified CSN, SCF-Nedd8-OG deneddylation;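 active means pattern-corrected inhibition above about 35%, with an unprinted fluorescence ratio check between 0.5 and 1.5, limit read from the data, passing the limit was not always enough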
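Test system: purified human Csn5 enzyme expressed in HEK293T cells. Amount: 0.24 nM enzyme. Reagent: SCFSkp2-Nedd8OG substrate at 10 nM final. Schedule: 90 min incubation of compound, enzyme and substrate at room temperature. Detection: fluorescence polarization. Read-out: % inhibition of substrate cleavage by Csn5.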
TPT1 inh: Candida albicans TPT1 enzyme inhibitors, primary screen, biochemical, fluorescence polarization. AID 1962, 2009. tRNA 2'-phosphotransferase TPT1 (Candida albicans SC5314). inhibition, % at 5 µM. 300,000 tested, 0.81% active. recombinant caTPT1, FP RNA substrate dephosphorylation;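 active means inhibition above the mean of all tested compounds plus 3 SD, set per screening campaign, cut at about 24% in these data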
IDE cell inh: human IDE inhibitors in live cells, primary screen, fluorescence polarization, HEK cells, FAbetaB substrate | Insulin-degrading enzyme (Homo sapiens), P14735 | FAbetaB cleavage | inhibition, % at 5.59 µM | 320,000 tested, 0.41% active;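 active means percent inhibition above the average of all tested compounds plus 3 SD, set per screening campaign, cut at about 16% in these data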;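 further: IDE supplied by intact live HEK cells; FP after avidin binding of uncleaved biotin substrate so inhibition keeps polarization high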
Rpn11 block: Rpn11 (PSMD14) deubiquitinase inhibitors, primary screen, biochemical, fluorescence polarization, uHTS. 360,000 tested, 0.59% active. calls only at 20 µM. human 26S proteasome, Ub4-pepOG fluorescence polarization; 20S core pre-blocked with epoxomicin;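 active means inhibition at 20 µM, scaled to each plate's controls, above about 33%, limit read from the data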
Target sequence (O00487 whole entry, looked up): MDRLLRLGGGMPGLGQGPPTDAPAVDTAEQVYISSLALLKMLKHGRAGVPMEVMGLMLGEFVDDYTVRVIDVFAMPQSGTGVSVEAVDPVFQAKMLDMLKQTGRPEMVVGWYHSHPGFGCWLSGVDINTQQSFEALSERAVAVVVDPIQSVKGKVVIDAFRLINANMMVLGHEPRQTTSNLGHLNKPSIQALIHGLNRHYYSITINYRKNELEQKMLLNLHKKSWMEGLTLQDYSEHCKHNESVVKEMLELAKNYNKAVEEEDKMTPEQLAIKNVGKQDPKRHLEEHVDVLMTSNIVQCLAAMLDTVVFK
Hits are given with their value; i = inactive; nt = not tested or not shown; + = active, no number.

SMILES	HNF4A DNA FP	IDE act	CSN inh	TPT1 inh	IDE cell inh	Rpn11 block
CN(C(=S)NC(=O)c1ccccc1)C1CCCCC1	i	i	46.2	i	i	i
C/C(CC(=O)NC(C)C)=N\NC(=O)COc1cc(C)c(Br)cc1Br	i	i	i	i	i	i
O=C(COC(=O)c1cc(Br)ccc1O)NCC1CCCO1 (configuration not stated)	i	i	i	i	i	i
CCn1nc(C(=O)NNC(=O)c2ccccc2OCc2c(C)noc2C)c2ccccc2c1=O	i	i	i	nt	i	i
CCCSC1=N/C(=C\c2ccc([N+](=O)[O-])o2)C(=O)S1	i	i	i	nt	nt	+
COc1ccc([C@H]2CC(=O)C=C(c3cccc(Cl)c3)C2)cc1	i	i	i	nt	i	i
O=C(CCN1C(=O)NC2(CCCC2)C1=O)Nc1ccc(Sc2ccc(Br)cc2)cc1	i	nt	i	nt	nt	i
COc1ccc(CN(CCN(C)C)c2ccccn2)cc1	i	i	i	i	i	i
CCC(=O)NC(=S)Nc1cccc(NC(=O)c2ccco2)c1	i	i	i	i	i	i
CCN(CC)CCNC(=O)CS(=O)Cc1nc(-c2ccccc2Cl)oc1C (configuration not stated)	i	18	i	i	i	i
CC(C)S(=O)(=O)N1CCN(c2ccnc3cc(Cl)ccc23)CC1	i	nt	i	i	23.3	i
O=C(Nc1ccc(Cl)c(Cl)c1)Nc1ccccc1NS(=O)(=O)c1cccs1	i	i	i	i	i	i
CCCCCCSc1ccc(-c2nc3ccc(C)cn3c2NCCCC)cc1OC	i	nt	i	nt	nt	nt
O=C1CCCC(=NNC(=O)c2cc3ccccc3cc2O)C1	i	i	72.0	nt	i	nt
Cc1cccc(NC(c2ccc(C)s2)c2ccc3ccc(C)nc3c2O)n1 (configuration not stated)	i	i	i	i	22	i
CCCc1cc(=O)[nH]c(-n2[nH]c3c(c2=O)CCCC3)n1	i	i	i	i	19	i
CCCCCCCNC(=O)C1(CC2CC(c3cccc(Br)c3)=NO2)CCNCC1 (configuration not stated)	i	19.0	i	i	i	i
COc1cc(/C=C2\CCC(C)C3=C(c4cc(OC)c(OC)c(OC)c4)C(C#N)=C(N)OC32)cc(OC)c1OC (configuration not stated)	77.6	i	i	nt	nt	nt
Cn1ncc2c(N3CCOCC3)ncnc21	i	i	i	i	i	i
COC(=O)c1sccc1NC(=O)c1ccc(C#N)cc1	i	i	i	i	i	+
CN1/C(=C/C(=O)c2ccc(Cl)cc2)Sc2cc3c(cc21)OCO3	44.9	i	i	i	i	nt
Cc1ccc2c(c1)c1c(n2CC(O)Cn2ccnc2C)C(=O)CCC1 (configuration not stated)	i	i	i	i	i	i
COc1cccc(OC)c1C(=O)N1CCOCC1	33.5	i	i	i	i	i
CCOC(=O)C1=C(C)N=c2sc(=Cc3ccc(OCC(=O)O)cc3)c(=O)n2C1c1ccc(Cl)cc1 (configuration not stated)	i	nt	35.0	nt	nt	nt
Cc1ccc(Sc2ccc(N)cn2)cc1	i	nt	45	i	i	i
SMILES	HNF4A DNA FP	IDE act	CSN inh	TPT1 inh	IDE cell inh	Rpn11 block
N#C/C(=C\c1cc([N+](=O)[O-])c(N2CCOCC2)cc1N1CCOCC1)c1nc2ccccc2[nH]1	i	i	i	i	i	i
CC(=O)/C(=N\Nc1ccccc1)Sc1cccc2cccnc12	i	i	i	i	i	i
CCOC(=O)C(=Cc1ccc(-c2ccsc2C(=O)OC)o1)C(=O)OCC	i	i	118	i	i	i
Clc1cccc(-c2nc3ccc(Br)cn3c2Cc2ccsc2)c1	35	nt	i	nt	nt	i
O=C(Nc1ccc(Nc2ccncc2)cc1)c1ccc([N+](=O)[O-])cc1	i	i	i	i	i	i
CCOC(=O)C1CCCN(C(=O)Cc2ccc(C)cc2)C1 (configuration not stated)	i	i	i	i	i	i
O=C1NC[C@@H](Cc2cccc3ccccc23)N(CCc2cccc(F)c2)C1=O	i	nt	54	nt	nt	nt
CCCCC(=O)N1CCN(c2nc3ccc(OCC)cc3s2)CC1	i	i	63	i	i	i
Cc1cc(C)n(C(=O)c2ccc(C)c(Br)c2)n1	i	i	i	i	i	i
O=C(Nc1ccc2nc(-c3cccs3)c(-c3cccs3)nc2c1)N1CCOCC1	i	i	i	i	i	+
O=Cc1ccc2oc3nc4n(c(=O)c3c(=O)c2c1)CCCS4	i	i	45	i	i	nt
CC(=O)Oc1ccc2c(c1)Oc1cc(OC(C)=O)ccc1C21OC(=O)c2ccccc21	i	42.2	i	i	i	i
Cc1ccc(C(=O)CSc2nnc(CNc3nc(-c4ccccc4)cs3)n2C)cc1	114.5	i	i	i	i	i
NC1=NC[C@H](CC2CCCCC2)N1CCc1cc(C(F)(F)F)cc(C(F)(F)F)c1	i	26	i	i	i	i
COc1ccc(OC)c(/C=C2\S/C(=N/NC(=O)c3ccc4ccccc4c3)NC2=O)c1	i	i	51	i	i	nt
CCOc1ccc(NC(=O)/C(C#N)=C\c2ccc(N3CCCC3)c(C)c2)cc1	i	i	47	nt	nt	nt
CC1CCCN(c2nc3nonc3nc2Nc2ccccc2F)C1 (configuration not stated)	i	i	i	i	i	i
CC(C)(C)n1nnnc1C(C1CC1)N1CCN(C/C=C/c2ccccc2)CC1 (configuration not stated)	i	nt	51.2	nt	nt	i
CCOC(=O)C1CN(S(=O)(=O)c2ccccc2)C1	i	i	i	i	i	i
N#Cc1c(NC(=O)c2ccco2)sc2c1CCC2	i	i	39	i	i	i
O=C(CNC(=O)c1ccc(S(=O)(=O)N2CCCC2)cc1)N/N=C/c1ccc(Cl)cc1	i	i	i	i	i	i
Nc1ccn([C@@H]2O[C@H](CNCc3ccc(C#CCCO)cc3)[C@@H](O)[C@H]2O)c(=O)n1	i	nt	45.0	nt	nt	i
